# ChEMBL document CHEMBL4823251, “Structure-Based Exploration of Selectivity for ATM Inhibitors in Huntington's Disease” (J Med Chem, 2021)
# Experiments:
# [1] = Kinetic solubility of the compound in pH 7.4 PBS buffer incubated for 2 hrs using orbital shaker by LC-UV mass spectrometry; assay type: physicochemical; conditions: read-out: Kinetic_solubility
# How it was run: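 Shaken on an orbital shaker for 2 h at room temperature, then filtered. Filtrate analysed by LC-UV with MS confirmation, calibrated against 200 μM and 10 μM DMSO dilutions.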
# [2] = species: Homo sapiens; assay: Selectivity ratio of Ki for full length recombinant GST-tagged VPS34 expressed in baculovirus expression system using PI/PS as substrate incubated for 60 mins in presence of ATP at Km concentration by luminescence assay to Ki for full length recombinant FLAG-tagged human ATM assessed as decrease in p53 S15 phosphorylation using full length myc-tagged p53 as substrate incubated for 30 mins in presence of ATP by ELISA
# How it was run: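 ADP-Glo luminescence read-out. ATM reaction: 0.75 nM enzyme, 25 nM myc-p53, 10 μM ATP, 30 min at 20 °C, p53 S15 phosphorylation by ELISA. Ki values are means of at least two experiments.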
# [3] = target: T1, Serine-protein kinase ATM (Homo sapiens, UniProt Q13315); assay: Inhibition of full length recombinant FLAG-tagged human ATM assessed as decrease in p53 S15 phosphorylation using full length myc-tagged p53 as substrate incubated for 30 mins in presence of ATP by ELISA
# How it was run: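 Buffer was 25 mM HEPES pH 7.5 with MgCl₂, MnCl₂, Brij-35, glycerol, BSA and DTT (0.1% DMSO); reaction ran 30 min at 20 °C and was stopped with 70 mM EDTA. Product captured on anti-myc-coated plates and detected with anti-p53 pS15, HRP secondary and TMB, absorbance at 450 nm.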
# [4] = target: T1, Serine-protein kinase ATM; assay: Inhibition of ATM in human U2OS cells assessed as reduction in etoposide-stimulated KAP1 phosphorylation incubated for 60 mins by immunoreactivity assay; assay type: cell-based
# How it was run: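 U2OS cells plated overnight at 6k cells/well (37 °C, 5% CO₂), then treated with compound titrations (0.3% DMSO) plus 100 μM etoposide for 60 min. Cells fixed in cold methanol and stained for phospho-KAP1 and total KAP1 using IRDye secondaries on a LI-COR Odyssey. IC50 is the mean of at least two experiments.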
# [5] = target: Phosphatidylinositol 3-kinase catalytic subunit type 3 (Homo sapiens, UniProt Q8NEB9); assay: Inhibition of full length recombinant GST-tagged human VPS34 expressed in baculovirus expression system using PI/PS as substrate incubated for 60 mins in presence of ATP at Km concentration by luminescence assay
# [6] = Aqueous solubility of the compound in pH 7.4; assay type: physicochemical; conditions: buffer
# [7] = Intrinsic clearance in C57Bl/6 mouse pooled liver microsomes at 1 uM measured up to 40 mins in presence of NADPH by LC-MS/MS analysis; assay type: ADME, Microsome; conditions: read-out: CLH
# How it was run: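 Reaction started with 1 mM NADPH. Sampled at 0, 5, 10, 20 and 40 min, quenched in acetonitrile with internal standard, and analysed by LC–MS/MS.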
# [8] = Effective efflux ratio of apparent permeability across basolateral to apical over apical to basolateral side in MDCK-MDR1 cells assessed as efflux ratio after 1 hr by LC-MS/MS analysis; assay type: ADME, cell-based, Canis lupus familiaris; conditions: dog, mdck-mdr1, 1 h
# How it was run: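 MDCKII MDR1 and wild-type cells seeded at 2 × 10⁵ cells/well in Transwells, cultured 3 days. Test compounds 10 μM in HBSS with 25 mM HEPES pH 7.4, dosed apical or basolateral in duplicate, 1 h at 37 °C. Lucifer yellow monolayer check, wells above 100 nm/s rejected. LC–MS/MS read-out. ER = Papp B>A/A>B. EER = MDR1 ER over wild-type ER.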
# [9] = Apparent permeability across apical to basolateral side in MDCK-MDR1 cells after 1 hr by LC-MS/MS analysis; assay type: ADME, cell-based, Canis lupus familiaris; conditions: dog
# How it was run: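 MDCKII-MDR1 and wild-type cells seeded at 2 × 10⁵ cells/well on Transwells and cultured 3 days. Test compound at 10 μM in HBSS with 25 mM HEPES, pH 7.4, added apical or basolateral in duplicate. Lucifer yellow used as integrity check; wells above 100 nm/s rejected. Sampled after 1 h at 37 °C and quantified by LC–MS/MS. Papp taken from the apical-to-basal direction.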
# T1 sequence (Q13315 whole entry): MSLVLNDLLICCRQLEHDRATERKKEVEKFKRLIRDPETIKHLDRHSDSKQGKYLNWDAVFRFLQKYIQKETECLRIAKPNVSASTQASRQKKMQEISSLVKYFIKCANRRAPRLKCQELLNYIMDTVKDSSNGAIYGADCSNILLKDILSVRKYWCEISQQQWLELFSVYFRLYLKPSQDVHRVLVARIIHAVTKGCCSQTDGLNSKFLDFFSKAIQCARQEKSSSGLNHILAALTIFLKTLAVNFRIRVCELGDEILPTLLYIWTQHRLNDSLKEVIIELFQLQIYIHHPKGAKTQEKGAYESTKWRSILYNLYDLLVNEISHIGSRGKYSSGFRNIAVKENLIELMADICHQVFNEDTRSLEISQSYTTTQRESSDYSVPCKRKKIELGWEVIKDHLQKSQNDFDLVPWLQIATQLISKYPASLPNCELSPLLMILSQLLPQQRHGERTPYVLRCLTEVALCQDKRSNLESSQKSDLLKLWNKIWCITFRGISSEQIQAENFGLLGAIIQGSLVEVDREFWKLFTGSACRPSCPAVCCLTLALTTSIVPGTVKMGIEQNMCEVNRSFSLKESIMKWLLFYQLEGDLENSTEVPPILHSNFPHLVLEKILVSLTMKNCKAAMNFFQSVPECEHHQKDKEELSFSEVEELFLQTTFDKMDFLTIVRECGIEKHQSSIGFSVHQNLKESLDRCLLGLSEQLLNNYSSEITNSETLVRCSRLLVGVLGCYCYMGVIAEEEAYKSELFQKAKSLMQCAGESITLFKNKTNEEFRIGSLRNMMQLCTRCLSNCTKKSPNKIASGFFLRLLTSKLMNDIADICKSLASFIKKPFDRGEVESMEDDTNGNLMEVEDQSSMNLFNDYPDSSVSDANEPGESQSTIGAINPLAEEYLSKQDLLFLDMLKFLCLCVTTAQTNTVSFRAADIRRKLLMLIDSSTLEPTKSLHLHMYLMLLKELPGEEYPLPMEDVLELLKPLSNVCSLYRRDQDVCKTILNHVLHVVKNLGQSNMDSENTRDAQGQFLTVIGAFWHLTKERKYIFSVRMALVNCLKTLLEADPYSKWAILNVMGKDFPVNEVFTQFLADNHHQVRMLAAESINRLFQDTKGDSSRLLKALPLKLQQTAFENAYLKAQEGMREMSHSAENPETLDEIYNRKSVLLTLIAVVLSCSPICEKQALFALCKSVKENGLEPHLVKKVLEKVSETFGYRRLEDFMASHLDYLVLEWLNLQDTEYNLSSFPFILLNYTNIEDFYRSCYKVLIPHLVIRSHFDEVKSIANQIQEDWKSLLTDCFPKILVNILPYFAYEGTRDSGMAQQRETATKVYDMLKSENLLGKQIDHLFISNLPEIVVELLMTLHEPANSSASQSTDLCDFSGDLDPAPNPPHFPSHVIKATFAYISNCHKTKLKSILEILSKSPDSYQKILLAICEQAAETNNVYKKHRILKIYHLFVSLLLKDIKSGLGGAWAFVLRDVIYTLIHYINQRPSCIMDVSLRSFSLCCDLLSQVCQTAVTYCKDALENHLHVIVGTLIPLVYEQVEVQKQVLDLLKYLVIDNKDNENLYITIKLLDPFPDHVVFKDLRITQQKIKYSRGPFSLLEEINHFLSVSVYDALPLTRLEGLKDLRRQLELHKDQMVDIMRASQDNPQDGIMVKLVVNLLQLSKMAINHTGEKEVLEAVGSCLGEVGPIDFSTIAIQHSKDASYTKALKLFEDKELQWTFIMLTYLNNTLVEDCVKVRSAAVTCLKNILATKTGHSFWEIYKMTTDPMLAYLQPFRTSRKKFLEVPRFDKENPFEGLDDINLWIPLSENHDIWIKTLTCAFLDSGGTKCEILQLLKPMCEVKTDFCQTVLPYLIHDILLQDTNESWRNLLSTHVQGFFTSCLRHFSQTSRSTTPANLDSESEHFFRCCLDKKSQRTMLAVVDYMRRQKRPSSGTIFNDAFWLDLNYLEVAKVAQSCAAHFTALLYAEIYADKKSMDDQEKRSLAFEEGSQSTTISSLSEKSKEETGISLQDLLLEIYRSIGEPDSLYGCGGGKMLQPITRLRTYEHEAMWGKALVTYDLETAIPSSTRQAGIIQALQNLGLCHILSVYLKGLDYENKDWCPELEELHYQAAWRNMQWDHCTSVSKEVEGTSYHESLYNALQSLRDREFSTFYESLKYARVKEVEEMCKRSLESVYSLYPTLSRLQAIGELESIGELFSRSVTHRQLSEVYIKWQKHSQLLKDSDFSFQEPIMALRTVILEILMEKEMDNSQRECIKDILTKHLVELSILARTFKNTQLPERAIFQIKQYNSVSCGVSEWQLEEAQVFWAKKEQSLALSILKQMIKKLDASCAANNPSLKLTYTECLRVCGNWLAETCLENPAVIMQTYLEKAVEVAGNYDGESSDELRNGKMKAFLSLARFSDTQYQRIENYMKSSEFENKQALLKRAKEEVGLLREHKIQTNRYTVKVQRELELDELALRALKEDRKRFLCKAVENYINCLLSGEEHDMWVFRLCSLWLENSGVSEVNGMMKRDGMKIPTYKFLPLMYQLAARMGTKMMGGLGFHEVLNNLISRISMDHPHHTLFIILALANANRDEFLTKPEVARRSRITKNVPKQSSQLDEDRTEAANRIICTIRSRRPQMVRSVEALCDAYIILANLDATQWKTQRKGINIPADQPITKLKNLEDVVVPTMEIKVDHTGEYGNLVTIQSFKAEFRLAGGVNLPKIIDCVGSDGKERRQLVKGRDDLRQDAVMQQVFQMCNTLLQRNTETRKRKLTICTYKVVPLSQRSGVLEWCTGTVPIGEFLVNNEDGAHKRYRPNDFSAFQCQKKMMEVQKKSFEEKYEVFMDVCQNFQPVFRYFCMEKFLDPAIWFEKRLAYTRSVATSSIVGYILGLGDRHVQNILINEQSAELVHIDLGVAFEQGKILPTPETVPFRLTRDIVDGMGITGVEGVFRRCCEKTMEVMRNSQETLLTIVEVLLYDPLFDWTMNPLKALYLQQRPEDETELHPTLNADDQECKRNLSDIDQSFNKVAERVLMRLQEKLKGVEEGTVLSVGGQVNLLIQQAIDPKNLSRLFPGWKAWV
# Sequence of Phosphatidylinositol 3-kinase catalytic subunit type 3 (Q8NEB9 whole entry): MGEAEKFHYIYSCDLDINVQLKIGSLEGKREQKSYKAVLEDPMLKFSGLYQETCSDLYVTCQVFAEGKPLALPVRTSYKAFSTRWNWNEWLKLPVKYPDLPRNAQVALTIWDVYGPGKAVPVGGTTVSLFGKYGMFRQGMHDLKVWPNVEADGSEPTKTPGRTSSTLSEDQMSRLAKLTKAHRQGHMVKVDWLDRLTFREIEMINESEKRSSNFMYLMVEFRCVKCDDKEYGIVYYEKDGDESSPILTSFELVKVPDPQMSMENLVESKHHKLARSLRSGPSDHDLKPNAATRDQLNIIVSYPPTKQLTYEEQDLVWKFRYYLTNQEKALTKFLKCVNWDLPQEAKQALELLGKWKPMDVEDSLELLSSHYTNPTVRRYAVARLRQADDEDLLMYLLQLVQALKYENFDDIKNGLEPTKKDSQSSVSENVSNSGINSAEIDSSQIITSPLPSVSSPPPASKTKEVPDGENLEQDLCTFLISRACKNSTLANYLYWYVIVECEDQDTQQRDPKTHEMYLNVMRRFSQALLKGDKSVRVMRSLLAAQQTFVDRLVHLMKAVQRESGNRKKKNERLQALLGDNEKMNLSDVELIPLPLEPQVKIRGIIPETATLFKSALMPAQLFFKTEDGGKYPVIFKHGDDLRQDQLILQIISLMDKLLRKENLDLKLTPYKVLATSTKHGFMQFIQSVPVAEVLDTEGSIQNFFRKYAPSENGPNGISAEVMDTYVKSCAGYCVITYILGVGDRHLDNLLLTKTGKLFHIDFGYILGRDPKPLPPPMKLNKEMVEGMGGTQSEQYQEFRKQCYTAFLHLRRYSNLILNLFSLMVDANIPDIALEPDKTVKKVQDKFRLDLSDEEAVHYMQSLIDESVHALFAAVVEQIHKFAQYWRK
smiles,measurement,setting,value
COc1ccc2c(c1)Cc1cccc(-c3cc(N4CCOCC4)cc(OC)n3)c1S2,solubility kinetic at 2 h,[1],< 2 µg/mL
same,Ratio Ki,[2],> 3
same,Ki,[3],> 1600 nM
same,IC50,[4],> 30000 nM
same,Ki,[5],> 5000 nM
O=c1cc(N2CCOCC2)cc(N2CCCC2Cc2ccccc2)[nH]1 (racemic),solubility kinetic at 2 h,[1],> 68 µg/mL
same,Ratio Ki,[2],2
same,Ki,[3],30 nM
same,IC50,[4],4000 nM
same,Ki,[5],49 nM
C[C@@H]1CN(c2cc(N3C[C@H]4C[C@H]4[C@@H]3Cc3ccccc3)[nH]c(=O)c2)CCO1,solubility kinetic at 2 h,[1],62 µg/mL
same,Ki,[5],> 5000 nM
COc1ccc2c(c1)Cc1cccc(-c3cc(O)nc(N4CCOCC4)n3)c1S2,solubility kinetic at 2 h,[1],4 µg/mL
same,Ratio Ki,[2],1
same,Ki,[3],25 nM
same,IC50,[4],6700 nM
same,Ki,[5],35 nM
C[C@@H]1CN(c2cc(N3CCCCC[C@@H]3Cc3ccccc3)[nH]c(=O)c2)CCO1,solubility kinetic at 2 h,[1],70 µg/mL
same,Ratio Ki,[2],200
same,Ki,[3],1 nM
same,IC50,[4],1600 nM
same,Ki,[5],1800 nM
COc1ccc2c(c1)Cc1cccc(-c3cc(=O)cc(N4CCOCC4)o3)c1S2,solubility kinetic at 2 h,[1],11 µg/mL
same,solubility,[6],1 µg/mL
O=c1cc(N2CCOCC2)cc(N2CCC(F)(F)[C@@H]2Cc2ccccc2)[nH]1,solubility kinetic at 2 h,[1],65 µg/mL
same,Ratio Ki,[2],6.5
same,Ki,[3],6 nM
same,CLint scaled at 1 µM,[7],< 65 mL/min/kg
same,Ratio,[8],2.6
same,Papp A→B at 1 h,[9],75.2 ×10⁻⁶ cm/s
same,Ki,[5],39 nM
O=c1cc(N2CCOCC2)cc(N2CCC[C@H]2Cc2ccccc2)[nH]1,solubility kinetic at 2 h,[1],> 55 µg/mL
same,Ratio Ki,[2],> 1
same,Ki,[3],> 900 nM
same,IC50,[4],> 30000 nM
same,Ki,[5],630 nM
O=c1cc(N2CCOCC2)cc(N2CCC[C@@H]2Cc2ccccc2)[nH]1,solubility kinetic at 2 h,[1],> 68 µg/mL
same,Ratio Ki,[2],1
same,Ki,[3],6 nM
same,CLint scaled at 1 µM,[7],115 mL/min/kg
same,Ratio,[8],4.8
same,Papp A→B at 1 h,[9],59.9 ×10⁻⁶ cm/s
same,Ki,[5],9 nM
O=c1cc(N2CCOCC2)nc(N2C[C@H]3C[C@H]3[C@@H]2Cc2ccccc2)[nH]1,solubility kinetic at 2 h,[1],54 µg/mL
same,Ratio Ki,[2],105
same,Ki,[3],0.2 nM
same,IC50,[4],130 nM
same,Ki,[5],21 nM
COc1ccc2c(c1)Cc1cccc(-c3cc(N4CCOCC4)nc(O)n3)c1S2,solubility kinetic at 2 h,[1],< 2 µg/mL
same,Ratio Ki,[2],21
same,Ki,[3],160 nM
same,IC50,[4],> 30000 nM
same,Ki,[5],3300 nM
COc1ccc2c(c1)Cc1cccc(-c3cc(N4CCOCC4)cc(=O)[nH]3)c1S2,solubility kinetic at 2 h,[1],14 µg/mL
same,Ratio Ki,[2],33
same,Ki,[3],4 nM
same,IC50,[4],880 nM
same,Ki,[5],130 nM
O=c1cc(N2CCOCC2)cc(N2CC[C@@H](F)[C@@H]2Cc2ccccc2)[nH]1,solubility kinetic at 2 h,[1],> 71 µg/mL
same,Ratio Ki,[2],43
same,Ki,[3],3 nM
same,CLint scaled at 1 µM,[7],< 65 mL/min/kg
same,IC50,[4],1300 nM
same,Ratio,[8],7.2
same,Papp A→B at 1 h,[9],51.8 ×10⁻⁶ cm/s
same,Ki,[5],110 nM
O=c1cc(N2CCOCC2)nc(N2CCCCC[C@@H]2Cc2ccccc2)[nH]1,solubility kinetic at 2 h,[1],48 µg/mL
same,Ratio Ki,[2],80
same,Ki,[3],0.1 nM
same,CLint scaled at 1 µM,[7],287 mL/min/kg
same,IC50,[4],200 nM
same,Ratio,[8],3.1
same,Papp A→B at 1 h,[9],58.1 ×10⁻⁶ cm/s
same,Ki,[5],8 nM
